Bioassay records (PubChem BioAssay)
UHRF1 MBD2 ctr – blocks human UHRF1 binding to methylated DNA; inhibition, % at 4.4 µM; Q96T88; UHRF1 binding to methylated oligo, TR-FRET; 0.75% of 370,000 active;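 further: UHRF1 SRA domain binding a hemimethylated CpG hairpin DNA probe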
Target sequence (Q96T88 whole entry, looked up, the tested form may be a part): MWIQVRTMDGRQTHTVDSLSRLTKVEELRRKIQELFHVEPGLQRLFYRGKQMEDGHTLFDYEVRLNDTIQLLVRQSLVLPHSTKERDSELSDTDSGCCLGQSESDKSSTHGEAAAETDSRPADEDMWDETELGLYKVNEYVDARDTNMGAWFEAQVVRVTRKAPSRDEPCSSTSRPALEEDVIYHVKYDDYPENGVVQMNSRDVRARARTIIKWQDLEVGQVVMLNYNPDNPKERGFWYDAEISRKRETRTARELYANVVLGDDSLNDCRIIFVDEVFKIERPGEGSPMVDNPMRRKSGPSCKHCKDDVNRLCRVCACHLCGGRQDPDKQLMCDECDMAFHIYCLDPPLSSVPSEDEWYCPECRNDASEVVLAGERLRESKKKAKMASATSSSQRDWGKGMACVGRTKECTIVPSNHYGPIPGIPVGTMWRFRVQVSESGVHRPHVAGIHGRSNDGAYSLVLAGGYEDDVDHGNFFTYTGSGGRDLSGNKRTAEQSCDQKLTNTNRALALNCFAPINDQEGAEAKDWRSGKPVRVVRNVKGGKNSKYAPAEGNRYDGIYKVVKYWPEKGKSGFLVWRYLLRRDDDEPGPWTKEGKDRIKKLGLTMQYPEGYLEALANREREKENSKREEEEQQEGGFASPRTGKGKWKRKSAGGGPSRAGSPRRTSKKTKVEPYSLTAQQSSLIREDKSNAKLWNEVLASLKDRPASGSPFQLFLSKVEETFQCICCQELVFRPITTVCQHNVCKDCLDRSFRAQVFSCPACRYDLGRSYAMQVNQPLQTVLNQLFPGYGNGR
MBD2 DNA inh – MBD2-methylated oligo binding inhibition. Q9UBB5. TR-FRET, MBD2 binding to methylated oligonucleotide. inhibition, % at 4.4 µM. 0.31% of 370,000 active. AID 686964; in the data active means inhibition above about 13%
CASP6 VEID inh – inhibitors of human caspase-6; P55212; purified caspase-6, Z-VEID-R110 cleavage fluorescence; inhibition, % at 12.5 µM; 0.53% of 350,000 active; AID 686996;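 active means mean inhibition across replicates at least about 35%, with every replicate also reaching that limit, limit read from the data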
NSD2 HMT inh – blocks human histone methyltransferase NSD2; O96028; NSD2 peptide methylation, AlphaScreen, 120 min; inhibition, % at 12.5 µM; 0.54% of 310,000 active; AID 743445; in the data active means inhibition above about 50%
LEDGF integ inh – blocks HIV-1 LEDGF/p75-dependent DNA integration | TR-FRET IN-LEDGF/p75 DNA integration, Eu/Cy5 | inhibition, % at 3.7 µM | 0.64% of 370,000 active;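 active means inhibition above the screen-wide mean plus 3 SD, cut at about 13% in these data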;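 further: signal is the Cy5 over europium emission ratio at 671 and 618 nm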
TDP2 inh – blocks human TDP2 phosphodiesterase activity; O95551; recombinant TDP2, T5PNP hydrolysis, p-nitrophenol absorbance 415 nm; inhibition, % at 12.8 µM; 0.34% of 370,000 active;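 active means inhibition above the mean of all tested compounds plus 3 SD, set per campaign, cut at about 25% in these data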
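System – recombinant human TDP2 · Quantity – TDP2 enzyme at 120 nM final · Doses – single concentration, 12.8 µM nominal, with 1% DMSO · Incubation – 2 h at 37 °C · Measured by – epi absorbance of p-nitrophenol freed from T5PNP by hydrolysis · Read-out – % inhibition relative to enzyme-containing and enzyme-free wells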
UHRF1 DNA bind – UHRF1 methyl-oligo binding inhibition as MBD2 counter-screen. shares compounds with MBD2 DNA inh. UHRF1 binding to methylated oligonucleotide, TR-FRET. inhibition, % at 4.4 µM. 25% of 1,000 active;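 further: UHRF1 SRA domain binding a labeled hemimethylated CpG hairpin DNA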
MBD2 DBD conf – confirmation of human MBD2-DBD methylated oligonucleotide binding inhibitors. shares compounds with MBD2 DNA inh. 26% of 1,000 active. inhibition, % at 4.4 µM. TR-FRET MBD2-DBD binding to methylated oligonucleotide; in the data active means inhibition above about 14%
Hits are given with their value; . = inactive; / = not tested or not shown. Sampled rows, rich in hits. Any-hit rate of the full collection: about 1.8%. Unless noted, no stated cut-off is given here; in the data, active means inhibition above about 21%; inactive means the rest.

SMILES	UHRF1 MBD2 ctr	MBD2 DNA inh	CASP6 VEID inh	NSD2 HMT inh	LEDGF integ inh	TDP2 inh	UHRF1 DNA bind	MBD2 DBD conf
C[C@H](CO)N1C[C@H](C)[C@@H](CN(C)S(=O)(=O)c2ccccc2)Oc2ncc(C#CCN(C)C)cc2C1=O	/	/	.	/	/	/	/	/
CCc1ccc(NC(=O)CCCN2C(=S)NC(C)(C)CC2C)cc1 (stereo not drawn)	.	19	.	.	.	.	.	.
COc1ccc(NC(=O)Nc2cccc3c2O[C@H](CN(C)S(=O)(=O)c2cn(C)cn2)[C@@H](C)CN([C@@H](C)CO)C3=O)cc1	/	/	.	/	/	/	/	/
CC(C)C(=O)NCCCc1ccccc1	.	.	/	.	.	.	/	/
C/C(=N\NC(=O)c1nc2ccccn2c1C)c1cccc([N+](=O)[O-])c1	.	58	.	.	.	.	.	.
COc1cccc(OC)c1C(=O)N1CC(C)OC(C)C1 (stereo not drawn)	.	.	/	.	.	.	/	/
CCOC(=O)C1CCN(CC(=O)Nc2c(C(=O)OC)[nH]c3cccc(Cl)c23)CC1	.	14	/	.	.	.	.	.
CO[C@H]1CC[C@H]2CCN(C)C(=O)[C@@H](C)N(C)C(=O)c3cccc(C#N)c3OC[C@H]1O2	/	/	.	/	/	/	/	/
O=C1c2cccc(NCCNCCO)c2C(=O)c2cccc(NCCNCCO)c21	93	107	.	/	.	.	93	108
Nc1ccn([C@@H]2O[C@H](CNCc3ccc(C#CCCO)cc3)[C@@H](O)[C@H]2O)c(=O)n1	.	.	.	/	.	.	/	/
CCCC(=O)Nc1ccc2c(c1)C(=O)N(C)C[C@H](OC)[C@@H](C)CN(Cc1ccccc1F)[C@H](C)CO2	/	/	.	/	/	/	/	/
O=C(NC1CCCCCC1)C1CCC(CNS(=O)(=O)c2ccc(Br)s2)CC1 (stereo not drawn)	23	14	/	.	.	.	.	.
O=C(O)C1=CCC=CC1C(=O)O (stereo not drawn)	39	17	68	.	.	.	52	20
C[C@@H]1CN([C@H](C)CO)S(=O)(=O)c2ccc(C3=CCCCC3)cc2O[C@@H]1CN(C)C(=O)Nc1ccc2c(c1)OCO2	/	/	.	/	/	/	/	/
COc1ccccc1-c1cn(CC[C@@H]2CC[C@H](NS(=O)(=O)c3ccccc3C)[C@@H](CO)O2)nn1	/	/	.	/	/	/	/	/
COc1ccc(/C=N\NC(=S)SCN2C(=O)C3CCC(C)(C2=O)C3(C)C)cc1 (stereo not drawn)	.	48	/	.	.	.	.	.
Cc1ccc(S(=O)(=O)N(C)C[C@H]2OCCCC[C@@H](C)Oc3ccc(NS(=O)(=O)c4cn(C)cn4)cc3C(=O)N([C@H](C)CO)C[C@H]2C)cc1	/	/	.	/	/	/	/	/
CCCc1nc2ccc(C)cn2c1Cc1ccsc1	22	16	.	/	.	.	.	.
CC(C)CC#Cc1cnc2c(c1)C(=O)N([C@@H](C)CO)C[C@@H](C)[C@@H](CN(C)C(=O)Cc1cccnc1)O2	/	/	.	/	/	/	/	/
O=S(=O)(NCC1CCCO1)c1ccc2oc3ccc(S(=O)(=O)NCC4CCCO4)cc3c2c1 (stereo not drawn)	.	18	/	.	.	.	.	.
Cc1ccc(C(=O)N/C(=C\c2ccccc2)C(=O)OCc2ccccc2)cc1	.	14	/	.	.	.	.	.
COC(=O)C(=Cc1ccncc1)c1cccc2ccccc12	.	40	.	.	.	.	.	.
CCCN=C1CC(C)(C)CC(=O)/C1=C(/O)CCC	.	.	.	.	.	.	/	/
CCCCCCn1cc(CN2CC(N3CCN(C)CC3)CS2(=O)=O)nn1 (stereo not drawn)	.	.	.	/	.	.	/	/
Cc1nn2c(-c3ccc(Cl)cc3)nnc2s1	.	14	/	.	.	.	.	.
SMILES	UHRF1 MBD2 ctr	MBD2 DNA inh	CASP6 VEID inh	NSD2 HMT inh	LEDGF integ inh	TDP2 inh	UHRF1 DNA bind	MBD2 DBD conf
O=C(NCc1ccccc1)[C@H]1[C@H](CO)[C@H]2Cn3c(cccc3=O)[C@@H]1N2Cc1ccccn1	/	/	.	/	/	/	/	/
CCOc1ccccc1NC=C1C(=O)OC(C)(C)OC1=O	.	13	/	.	.	.	.	.
C[C@@H]1CN([C@@H](C)CO)S(=O)(=O)c2ccc(-c3ccc(F)cc3)cc2O[C@@H]1CN(C)S(C)(=O)=O	/	/	.	/	/	/	/	/
O=C(COC(=O)c1cc2c(s1)CCC2)Nc1ccc(F)cc1	28	15	.	.	.	.	32	19
Cc1ccc(C(=O)NC2CCS(=O)(=O)C2)cc1S(=O)(=O)N1CCCC1 (stereo not drawn)	.	17	.	.	.	.	.	.
O=C(CSc1n[nH]c(=O)n1-c1ccccc1)Nc1ccccc1	.	.	.	.	.	.	/	/
O=C(Cn1cc(COc2ccccc2C(F)(F)F)nn1)c1ccc(O)cc1	22	15	.	/	.	.	.	.
CCN(CC)C(=O)c1csc([C@@H]2O[C@H](CO)[C@H](O)[C@H](O)[C@H]2O)n1	.	26	.	.	.	.	.	.
CCc1cc(/C(Cc2csc(C)n2)=N/O)c(O)cc1O	.	14	/	.	.	.	.	.
CCC1CCCCN1C(=O)COC(=O)c1cccs1 (stereo not drawn)	.	17	.	.	.	.	.	.
Cc1cc(Br)ccc1NC(=O)CNC(=O)c1cnn(C)c1	.	18	.	.	.	.	.	.
CC(=O)N1C[C@H]2CON(C)[C@H]2C[C@H]1c1ccccc1Br	.	.	.	/	.	.	/	/
Cn1c(=O)c2c(ncn2CC(=O)OCC(=O)Nc2ccccc2)n(C)c1=O	.	.	.	.	.	.	/	/
CCN1C[C@@H]2[C@@H]3C(=O)N(Cc4ccccc4)C(=O)[C@@H]3[C@](CC)(C(=O)OC)N2C1=NCc1ccccc1	.	.	.	/	.	.	/	/
Cc1ccc(NC(=O)CN(C)C(=O)Cc2ccc(Cl)c(Cl)c2)cc1	.	.	.	.	.	.	/	/
Cc1ccc2nc(-c3cccc(Cl)c3)c(Cc3ccsc3)n2c1	.	13	.	/	.	.	.	.
CCC(=O)N(C)C[C@@H]1Oc2cc(/C=C/c3ccccc3)ccc2S(=O)(=O)N([C@H](C)CO)C[C@H]1C	/	/	.	/	/	/	/	/
Cc1ccc(C(=O)NCc2ccc3c(c2)OCO3)c(Cl)c1	22	15	.	.	.	.	.	.
Cc1cc(C(=O)N2CCN(c3ncccn3)CC2)cs1	.	17	/	.	.	.	.	.
C[C@H](CO)N1C[C@H](C)[C@H](CN(C)Cc2ccc(O)cc2)OCc2cnnn2CCCC1=O	/	/	.	/	/	/	/	/
CCOC(=O)C1CCN(CC(=O)Nc2c(C(=O)OC)[nH]c3ccccc23)CC1	.	.	/	.	.	.	/	/
CNC[C@H]1Oc2ccc(NS(=O)(=O)c3ccc(F)cc3)cc2CC(=O)N([C@H](C)CO)C[C@@H]1C	/	/	.	/	/	/	/	/
C[C@H](CO)N1C[C@H](C)[C@@H](CN(C)S(=O)(=O)c2ccc(F)cc2)Oc2ccc(NC(=O)C3CC3)cc2CC1=O	/	/	.	/	/	/	/	/
